A selection: hits, their analogues and other compounds. The true share with any hit is near 0.48%.
TNAP inh noacc: TNAP (human) inhibition, acceptor-free conditions; hit rate 0.26% among 200,000; AID 1012; purified TNAP, CDP-star luminescence, 30 min; inhibition, % at 20 µM; P05186;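 active = tissue-nonspecific alkaline phosphatase inhibition above about 50% at 20 µM in the single-dose screen, limit read from the data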;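 note: 0% = DMSO negative control and 100% = EDTA positive control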
TNAP act hi DEA: increases human TNAP activity under high phosphate acceptor concentration. purified TNAP, CDP-star luminescence, 1 M DEA, 30 min; stronger effect = higher value; 0 = EDTA background, 1 = DMSO-only activity. P05186. 200,000 tested, under 10 active. AID 1136. activation factor at 20 µM;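 active = activation factor at least 2 at 20 µM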
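Test system – human TNAP · Doses – 20 µM single point · Incubation – 30 min, room temperature · Signal – luminescent substrate turnover signal · Read-out basis – activation factor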
ABCG2 block: inhibitors of human ABCG2 transporter, ABCB1 counter-screen | Q9UNQ0 | hit rate 0.1% among 190,000 | inhibition, % at 6.6 µM | IgMXP3 cells, JC-1 efflux, flow cytometry;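 active = inhibition above 80%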;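 note: 0% = DMSO and 100% = nicardipine control wells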
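Read-out basis: Efflux inhibition in percent versus controls | Test system: ABCG2 IgMXP3 and barcoded ABCB1 CCRF-Adr cell mix | Quantity: 3 million cells/mL in well | Schedule: 10 min at 25 °C | Control set: Nicardipine as high control, DMSO as low control | Reagent: JC-1 as fluorescent efflux pump substrate | Signal: Flow cytometry of retained JC-1 fluorescence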
TNAP inh hi DEA: blocks human TNAP under high phosphate acceptor concentration | P05186 | purified TNAP, CDP-star luminescence, 1 M DEA | inhibition, % at 20 µM | hit rate 0.03% among 200,000;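 active = over 50% inhibition of tissue-nonspecific alkaline phosphatase at 20 µM in the single-dose screen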;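 note: plate controls were DMSO wells for no effect and EDTA-quenched wells as full inhibition for full effect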
ABCB1 block: blocks JC-1 efflux by human ABCB1 transporter; P08183; CCRF-Adr cells, flow cytometry; inhibition, % at 6.6 µM; hit rate 0.067% among 190,000; AID 1326; in the data active = inhibition above about 40%;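 note: 0% = vehicle and 100% = reference inhibitor; higher value means more JC-1 retained so stronger ABCB1 efflux block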
PKD1 kinase inh: inhibitors of human PKD1 kinase. AID 797. PKD1 kinase fluorescence polarization assay. inhibition, % (concentration not given with the values). hit rate 0.056% among 200,000; in the data active = inhibition above about 50%
Target sequence (Q15139 whole entry, looked up): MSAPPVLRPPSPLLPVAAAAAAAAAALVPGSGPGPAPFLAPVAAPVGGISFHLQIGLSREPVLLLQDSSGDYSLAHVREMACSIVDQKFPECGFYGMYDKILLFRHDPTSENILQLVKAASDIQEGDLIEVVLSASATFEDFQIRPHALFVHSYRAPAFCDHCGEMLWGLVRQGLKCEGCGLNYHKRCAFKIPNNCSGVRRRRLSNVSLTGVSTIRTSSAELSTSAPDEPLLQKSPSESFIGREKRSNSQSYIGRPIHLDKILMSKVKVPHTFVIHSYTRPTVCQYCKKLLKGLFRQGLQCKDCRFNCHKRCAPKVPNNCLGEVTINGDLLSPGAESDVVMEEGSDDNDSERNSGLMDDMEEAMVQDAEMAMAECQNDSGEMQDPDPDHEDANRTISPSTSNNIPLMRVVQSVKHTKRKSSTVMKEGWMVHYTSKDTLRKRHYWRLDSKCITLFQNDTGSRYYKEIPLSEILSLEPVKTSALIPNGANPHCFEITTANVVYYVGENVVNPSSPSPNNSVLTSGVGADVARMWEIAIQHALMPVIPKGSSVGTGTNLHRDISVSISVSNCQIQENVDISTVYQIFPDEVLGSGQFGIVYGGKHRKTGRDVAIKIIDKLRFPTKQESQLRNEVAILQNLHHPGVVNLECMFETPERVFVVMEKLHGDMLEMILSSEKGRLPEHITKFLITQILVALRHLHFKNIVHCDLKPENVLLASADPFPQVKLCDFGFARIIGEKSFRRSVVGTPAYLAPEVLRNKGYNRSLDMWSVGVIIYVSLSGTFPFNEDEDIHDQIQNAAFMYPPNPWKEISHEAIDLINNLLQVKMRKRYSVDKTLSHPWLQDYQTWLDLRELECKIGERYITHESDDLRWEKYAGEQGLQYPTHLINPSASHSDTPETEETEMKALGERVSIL
ABCB1 confirm: confirmation of human ABCB1 transporter inhibitors, ABCG2 counter-screen | shares compounds with ABCG2 block | CCRF-Adr cells, JC-1 efflux, flow cytometry | inhibition, % at 6.6 µM | hit rate 7% among 270 | AID 1451;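 active = inhibition of pump activity above 50%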;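 note: 0% = DMSO and 100% = nicardipine full pump inhibition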
ABCG2 single pt: inhibits human ABCG2 efflux, confirmed at single point | IgMXP3 cells, JC-1 efflux, flow cytometry | inhibition, % at 6.6 µM | shares compounds with ABCG2 block | hit rate 6% among 270;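 active = inhibition above 50%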;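 note: 0% = DMSO wells and 100% = nicardipine pump inhibitor wells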
IgMXP3 fluor: counter-screen for ABCG2 inhibitors: compound fluorescence in IgMXP3 cells | compound autofluorescence 488/530 nm, flow; stronger effect = higher value | hit rate 30% among 270 | fluorescence at 6.6 µM | AID 1480 | shares compounds with ABCG2 block;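 active = fluorescence in ABCG2-expressing cells above the plate's control-well mean plus 3 SD, cut at about 15 in these data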;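 note: median cell fluorescence with compound minus that of DMSO-treated control cells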
CCRF autofluor: CCRF-Adr autofluorescence flag for ABCB1 confirmation; shares compounds with ABCG2 block; CCRF-Adr cells, compound autofluorescence 488/530 nm, flow cytometry; stronger effect = higher value; fluorescence at 6.6 µM; hit rate 30% among 270; AID 1483;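 active = fluorescence beyond the plate control mean plus 3 SD, with a fluorescence-to-maximum score over 2, cut at about 25 in these data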
Starred values were filed as active, the others as inactive.

Results for O=C(CN1CCN(c2ncccn2)CC1)N1CCCc2c1c(=O)oc1ccc(O)cc21 ?
TNAP inh noacc: -5.2; TNAP act hi DEA: 1; ABCG2 block: 9.0; TNAP inh hi DEA: 2.8; ABCB1 block: 0.6; PKD1 kinase inh: 12.1

Results for COC(=O)C1CCN(C(=O)COC(=O)c2n[nH]c3ccccc23)CC1 ?
ABCG2 block: 2.2; ABCB1 block: 0.7; PKD1 kinase inh: -9.1

How did O=C(Nc1cc(C(F)(F)F)ccc1N1CCOCC1)c1ccco1 do in these assays?
TNAP inh noacc: -13.2; TNAP act hi DEA: 1; ABCG2 block: 2.0; TNAP inh hi DEA: -3.3; ABCB1 block: 0.1; PKD1 kinase inh: -13.1

What do the screens show for `COc1ccc(NC(=O)CCC2CCCCC2)cc1S(=O)(=O)N1CCCCC1`?
TNAP inh noacc: -30.1; TNAP act hi DEA: 1; ABCG2 block: 80.8*; TNAP inh hi DEA: -3.9; ABCB1 block: 2.3; PKD1 kinase inh: 3.5; ABCB1 confirm: 25.8; ABCG2 single pt: 9.2; IgMXP3 fluor: 8.01; CCRF autofluor: 11.4

How did COC(=O)c1ccc(C(C(=O)NC2CCCCC2)N(C(=O)Cc2cccs2)C2CC2)cc1 (configuration not stated) do in these assays?
TNAP inh noacc: -6.3; TNAP act hi DEA: 1; ABCG2 block: 4.1; TNAP inh hi DEA: -0.1; ABCB1 block: 2.0; PKD1 kinase inh: -6.2

How did O=c1cc(-c2ccccc2)[nH][nH]1 do in these assays?
TNAP inh noacc: -4.5; TNAP act hi DEA: 1; ABCG2 block: -1.8; TNAP inh hi DEA: -2.2; ABCB1 block: 81.9*; PKD1 kinase inh: -0.3; ABCB1 confirm: 1.4; ABCG2 single pt: -1.7; IgMXP3 fluor: -1.14; CCRF autofluor: 0.06

Results for COCCNC(=S)Nc1cc(OC)c(OC)cc1C#N ?
TNAP inh noacc: 1.4; TNAP act hi DEA: 1; ABCG2 block: 0.6; TNAP inh hi DEA: 4.1; ABCB1 block: -0.3; PKD1 kinase inh: -0.8

How did CCOC(=O)/C(C#N)=C\c1cc(C)n(-c2ccccc2)c1C do in these assays?
TNAP inh noacc: -7.5; TNAP act hi DEA: 1; ABCG2 block: 80.8*; TNAP inh hi DEA: -1.5; ABCB1 block: 3.8; PKD1 kinase inh: -7.5; ABCB1 confirm: 4.0; ABCG2 single pt: 26.1; IgMXP3 fluor: -1.24; CCRF autofluor: -2.09

What do the screens show for `O=C(NCc1ccccn1)Nc1cccc(NC(=O)NCc2ccccn2)c1`?
TNAP inh noacc: -13.2; TNAP act hi DEA: 1; ABCG2 block: 2.0; TNAP inh hi DEA: -4.8; ABCB1 block: 0.7; PKD1 kinase inh: -5.8

Results for O=C1NC(c2ccc(-c3ccccc3[N+](=O)[O-])o2)C(C(=O)c2ccc(F)cc2)C(O)(C(F)(F)F)N1 (configuration not stated) ?
TNAP inh noacc: 11.1; TNAP act hi DEA: 1; ABCG2 block: 88.4*; TNAP inh hi DEA: 2.3; ABCB1 block: 1.4; PKD1 kinase inh: -8.5; ABCB1 confirm: 9.4; ABCG2 single pt: 20.5; IgMXP3 fluor: 14.7*; CCRF autofluor: 12.8

Results for O=C(c1ccc2c(=O)n(-c3ccccc3)c(=O)[nH]c2c1)N1CCCCC1 ?
TNAP inh noacc: -12.0; TNAP act hi DEA: 1.1; ABCG2 block: 1.8; TNAP inh hi DEA: -5.1; ABCB1 block: 0.6; PKD1 kinase inh: -5.1

How did COc1cc(/C=N/NC(=O)CSc2nc3ccccc3n2C)cc(OC)c1OC do in these assays?
TNAP inh noacc: -7.6; TNAP act hi DEA: 1; ABCG2 block: 3.6; TNAP inh hi DEA: -4.1; ABCB1 block: -1.3; PKD1 kinase inh: -3.8

Results for N#CC(C#N)=C1C=C2C=C(N3CCCCCC3)CCC2CC1 (configuration not stated) ?
TNAP inh noacc: 6.1; TNAP act hi DEA: 0.5; ABCG2 block: 55.5; TNAP inh hi DEA: 45.4; ABCB1 block: 115.6*; PKD1 kinase inh: -38.3; ABCB1 confirm: 138.5*; ABCG2 single pt: 46.3; IgMXP3 fluor: 46.1*; CCRF autofluor: 131*

Results for Cc1ccccc1CN1CCc2c(OCC(=O)N3CCCc4ccccc43)cccc2C1=O ?
TNAP inh noacc: -7.7; TNAP act hi DEA: 1.1; ABCG2 block: 51.8; TNAP inh hi DEA: -7.9; ABCB1 block: 47.4*; PKD1 kinase inh: -5.2; ABCB1 confirm: 28.8; ABCG2 single pt: 36.2; IgMXP3 fluor: 21.6*; CCRF autofluor: 12.9

How did CCOC(=O)c1sc(Nc2nc3cc4c(cc3s2)OCO4)cc1C do in these assays?
TNAP inh noacc: -4.7; TNAP act hi DEA: 1; ABCG2 block: 175.3*; TNAP inh hi DEA: 3.7; ABCB1 block: 195.0*; PKD1 kinase inh: -5.3; ABCB1 confirm: 2.2; ABCG2 single pt: 15.6; IgMXP3 fluor: -1.59; CCRF autofluor: -2.24

What do the screens show for `O=Cc1c(Cl)[nH]c(=O)n1-c1ccccc1`?
TNAP inh noacc: -10.7; TNAP act hi DEA: 1; ABCG2 block: 104.1*; TNAP inh hi DEA: -4.0; ABCB1 block: 3.6; PKD1 kinase inh: 2.5; ABCB1 confirm: 2.1; ABCG2 single pt: 4.5; IgMXP3 fluor: -0.84; CCRF autofluor: -0.94

How did O=c1cc(N2CCN(c3ccccc3)CC2)[nH]c(=O)n1-c1ccccc1Cl do in these assays?
TNAP inh noacc: -15.0; TNAP act hi DEA: 1; ABCG2 block: 1.1; TNAP inh hi DEA: -2.1; ABCB1 block: 0.1; PKD1 kinase inh: -5.8

How did CCOc1ccc(OCC)c(NC(=O)CN2CCN(c3ccc(C)cc3C)CC2)c1 do in these assays?
TNAP inh noacc: -6.4; TNAP act hi DEA: 1; ABCG2 block: 80.9*; TNAP inh hi DEA: 0.0; ABCB1 block: 2.7; PKD1 kinase inh: -14.6; ABCB1 confirm: 10.6; ABCG2 single pt: 31.8; IgMXP3 fluor: 8.76; CCRF autofluor: -1.84

Results for COc1ccc(CN(C)C(=S)Nc2ccc(Cl)cc2)cc1 ?
TNAP inh noacc: -9.9; TNAP act hi DEA: 1; ABCG2 block: -0.6; TNAP inh hi DEA: -4.5; ABCB1 block: -0.6; PKD1 kinase inh: -4.2

What do the screens show for `Cc1cccc(N2C(=O)CC(N3CCN(c4ccccc4)CC3)C2=O)c1` (configuration not stated)?
TNAP inh noacc: -3.0; TNAP act hi DEA: 1; TNAP inh hi DEA: -2.3; PKD1 kinase inh: 10.1

Bioassay records: PubChem, several laboratories
